Measured values reported in ChEMBL document CHEMBL1151991, “Cytotoxic guanidine alkaloids from Pterogyne nitens” (J Nat Prod, 2009).
Converted amounts (≈) assume the structure as drawn.

What was measured:
Type in all cases: functional, cell-based
HL-60 = experiment: Cytotoxicity against human HL60 cells after 3 days by MTT assay; conditions: HL-60, 72 h
Summary of the method: (§1)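 Cells kept in RPMI-1640 with 10% fetal calf serum, 2 mM glutamine, streptomycin and penicillin at 37 °C, 5% CO2. Seeded at 10^5 cells/well (adherent) or 0.3 × 10^6 cells/well (suspension). […] Medium then replaced by 0.5 mg/mL MTT for 3 h, formazan dissolved in DMSO, absorbance read. IC50 by modified NCI protocol.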

MDA-MB-435 = experiment: Cytotoxicity against human MDA-MB-435 cells after 3 days by MTT assay; conditions: MDA-MB-435, 72 h
Summary of the method: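 Seeded at 10^5 cells/well (adherent) or 0.3 × 10^6 cells/well (suspension). Medium then replaced by 0.5 mg/mL MTT for 3 h, formazan dissolved in DMSO, absorbance read. IC50 by modified NCI protocol.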

SF-295 = experiment: Cytotoxicity against human SF295 cells after 3 days by MTT assay; conditions: SF-295, 72 h; summary of the method: as §1
HCT-8 = experiment: Cytotoxicity against human HCT8 cells after 3 days by MTT assay; conditions: HCT-8, 72 h; summary of the method: as §1

Row | Compound | IC50 (HL-60) [µg/mL] | IC50 (MDA-MB-435) [µg/mL] | IC50 (SF-295) [µg/mL] | IC50 (HCT-8) [µg/mL]
1 | CC(C)=CCN=C(N)N [GALEGINE] | > 5 | > 5 | > 5 | > 5
2 | CC(C)=CCC/C(C)=C/CN=C(N)N [NITENSIDINE D] | > 5 | > 5 | > 5 | > 5
3 | CC(C)=C/C=C/C1(C)CCN=C(N)N1 (stereo not given) [NITENSIDINE E] | 3.6 (≈ 18.6 µM) | > 5 | 4.9 (≈ 25.3 µM) | > 5
4 | CC(C)=CCNC(=N)NCC=C(C)C [PTEROGYNIDINE] | > 5 | > 5 | > 5 | > 5
5 | CC(C)=CCN(CC=C(C)C)C(=N)N [PTEROGYNINE] | > 5 | > 5 | > 5 | > 5
